Experimental data taken from ChEMBL document CHEMBL1137559, “Rational design of 5'-thiourea-substituted alpha-thymidine analogues as thymidine monophosphate kinase inhibitors capable of inhibiting mycobacterial growth” (J Med Chem, 2007).
Values after ≈ are worked out from the molar mass of the structure shown.

System: Mycobacterium tuberculosis variant bovis
Assay: Growth inhibition of Mycobacterium bovis BCG 1173P2
Format: functional, Mycobacterium bovis BCG str. Pasteur 1173P2
Procedure, shortened: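 Broth microdilution in 7H9 Middlebrook medium with 0.2% glycerol, 0.5% Tween 80 and OADC. Uses two-fold serial dilutions and about 10^5 bacteria/ml, incubated at 37 °C. Resazurin 0.01% was added at day 8 and incubated overnight, then read as OD 570 minus 630 nm. MIC was taken as the lowest concentration preventing the blue-to-pink change.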

SMILES	MIC99 [µg/mL]	MIC50 [µg/mL]
Cc1cn([C@@H]2C[C@H](O)[C@@H](CNC(=S)Nc3ccc(Cl)c(Cl)c3)O2)c(=O)[nH]c1=O	25 (≈ 56.1 µM)	–
Cc1cn([C@@H]2CC[C@@H](CNC(=S)Nc3ccc(Cl)c(C(F)(F)F)c3)O2)c(=O)[nH]c1=O	40 (≈ 86.4 µM)	–
Cc1cn([C@@H]2C[C@H](O)[C@@H](CNC(=O)Nc3ccc(Cl)c(Cl)c3)O2)c(=O)[nH]c1=O	–	40 (≈ 93.2 µM)
Cc1cn([C@@H]2C[C@H](O)[C@@H](CNC(=O)Nc3ccc(Cl)c(C(F)(F)F)c3)O2)c(=O)[nH]c1=O	–	40 (≈ 86.4 µM)
Cc1cn([C@@H]2C[C@H](O)[C@@H](CNC(=S)Nc3ccc(Cl)c(C(F)(F)F)c3)O2)c(=O)[nH]c1=O	20 (≈ 41.8 µM)	–
Cc1cn([C@@H]2C[C@H](O)[C@@H](CNC(=S)NCc3ccc(Cl)c(C(F)(F)F)c3)O2)c(=O)[nH]c1=O	40 (≈ 81.2 µM)	–
Cc1cn([C@@H]2C=C[C@@H](CNC(=S)Nc3ccc(Cl)c(C(F)(F)F)c3)O2)c(=O)[nH]c1=O	100 (≈ 217 µM)	–
Cc1cn([C@@H]2C[C@H](O)[C@@H](CNC(=S)NCCc3ccc(Cl)c(Cl)c3)O2)c(=O)[nH]c1=O	50 (≈ 106 µM)	–
Cc1cn([C@@H]2C[C@H](O)[C@@H](CNC(=S)Nc3ccc4c(c3)C(=O)OC43c4ccc(O)cc4Oc4cc(O)ccc43)O2)c(=O)[nH]c1=O	> 150	–
Cc1cn([C@@H]2C[C@H](O)[C@@H](CN)O2)c(=O)[nH]c1=O	> 40	–
